From ChEMBL document CHEMBL4130517, “Discovery of a Tetrahydrobenzisoxazole Series of γ-Secretase Modulators” (ACS Med Chem Lett, 2017)
Active and inactive are the calls of the source. The calls are words filed in the database; no cut-off is given here.

Legend:
Gamma-secretase = test: Modulation of gamma-secretase (unknown origin) expressed in HEK293 cells harboring SCP99-Lon mutation assessed as reduction in Abeta42 production after 5 hrs by sandwich immunoassay; format: cell-based, Homo sapiens
Outline: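 HEK293 cells incubated 5 h with a range of GSM concentrations. Aβ42 in conditioned medium quantified by MSD sandwich electrochemiluminescence immunoassay, using TAG-G2-11 and biotin-4G8 antibodies.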

[1] = target: T1, Gamma-secretase (Homo sapiens) (UniProt Q96BI3+Q9NZ42+Q8WW43+P49768+Q92542+P49810); test: Modulation of gamma-secretase (unknown origin) expressed in HEK293 cells harboring SCP99-Lon mutation assessed as ratio of total amyloid beta to amyloid beta 42 level after 5 hrs by sandwich immunoassay; format: cell-based
Outline: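 HEK293 cells exposed 5 h to varied GSM concentrations. Conditioned medium assayed by MSD sandwich electrochemiluminescence immunoassay: Aβ42 with TAG-G2-11/biotin-4G8, total Aβ with TAG-W02/biotin-4G8. Ratio formed from total Aβ and Aβ42.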

P-gp [2] = test: Substrate activity at P-gp (unknown origin) assessed as efflux ratio of permeability across basolateral to apical over apical to basolateral side; format: ADME; details: human, not told
P-gp [3] = test: Substrate activity at P-gp (unknown origin) assessed as permeability across apical to basolateral side; format: ADME; details: human, not told; read-out: permeability
[4] = Drug uptake in brain of Sprague-Dawley rat at 30 mg/kg, po after 3 hrs by LC-MS/MS analysis; format: ADME, organism-based; details: read-out: Drug uptake
Outline: (§1)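 Rats given a single oral dose of 30 mg/kg. Plasma and brain collected 3 h post-dose and drug concentration measured; n = 3.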

[5] = Drug uptake in plasma of Sprague-Dawley rat at 30 mg/kg, po after 3 hrs by LC-MS/MS analysis; format: ADME, organism-based; outline: as §1
P-gp [6] = test: Substrate activity at P-gp (unknown origin) assessed as permeability across basolateral to apical side; format: ADME; details: human, not told; read-out: permeability
[7] = Dissociation constant, pKa of the compound; format: physicochemical
[8] = target: T1, Gamma-secretase (Homo sapiens); test: Modulation of gamma-secretase (unknown origin) expressed in HEK293 cells harboring SCP99-Lon mutation assessed as increase in amyloid beta 38 level at 10 uM by surface enhanced laser desorption/ionization mass spectrometry; format: cell-based
[9] = target: T1, Gamma-secretase (Homo sapiens); test: Modulation of gamma-secretase (unknown origin) expressed in HEK293 cells harboring SCP99-Lon mutation assessed as reduction in amyloid beta 40 level at 10 uM by surface enhanced laser desorption/ionization mass spectrometry; format: cell-based
[10] = target: T1, Gamma-secretase (Homo sapiens); test: Modulation of gamma-secretase (unknown origin) expressed in HEK293 cells harboring SCP99-Lon mutation assessed as increase in amyloid beta 37 level at 10 uM by surface enhanced laser desorption/ionization mass spectrometry; format: cell-based
[11] = target: T1, Gamma-secretase (Homo sapiens); test: Modulation of gamma-secretase (unknown origin) expressed in HEK293 cells harboring SCP99-Lon mutation assessed as reduction in amyloid beta 42 level at 10 uM by surface enhanced laser desorption/ionization mass spectrometry; format: cell-based
Rattus norvegicus = test: Reduction in amyloid beta 42 level in Sprague-Dawley rat cerebrospinal fluid at 30 mg/kg, po administered as single dose after 3 hrs by sandwich immunoassay relative to control; format: functional; design: scale not given: the % may be the effect or the level left
Outline: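 Non-transgenic rats received a single oral 30 mg/kg dose or vehicle. CSF sampled 3 h later and Aβ42 compared against vehicle-treated animals; n = 5.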

| Compound | IC50 (Gamma-secretase) [µM] | Ratio [1] | other results |
| --- | --- | --- | --- |
| COc1cc(-c2noc3c2CCCC3Oc2cc(F)cc(F)c2)ccc1-n1cnc(C)c1 (stereo not given) | 0.2 | 98 | – |
| COc1cc(-c2noc3c2CCCC3NCc2cc(F)cc(F)c2)ccc1-n1cnc(C)c1 (stereo in doubt; 14c) [listing 1 of 2 here] | 0.029 | – | efflux ratio (P-gp [2]): 6.8; Papp A→B (P-gp [3]): 6.8 ×10⁻⁶ cm/s; concentration at 3 h [4]: 2.19 µM; concentration at 3 h [5]: 6.01 µM; Papp B→A (P-gp [6]): 46.2 ×10⁻⁶ cm/s |
| CNC1CCCc2c(-c3ccc(-n4cnc(C)c4)c(OC)c3)noc21 (stereo not given) | 12 | 2 | pKa [7]: 8.1 |
| COc1cc(-c2noc3c2CCCC3NC2CCCCC2)ccc1-n1cnc(C)c1 (stereo not given) | 0.31 | 64 | pKa [7]: 8.42 |
| COc1cc(-c2noc3c2CCCC3N[C@H](C)c2ccc(F)cc2)ccc1-n1cnc(C)c1 (stereo not given in full) | 0.26 | 77 | – |
| COc1cc(-c2noc3c2CCCC3NCc2cc(F)cc(F)c2)ccc1-n1cnc(C)c1 (stereo in doubt; 14c) [listing 2 of 2 here] | – | 575 | Activity [8]: Active; Activity [9]: Active; Activity [10]: Active; Activity [11]: Active |
| COc1cc(-c2noc3c2CCCC3NCC(F)(F)F)ccc1-n1cnc(C)c1 (stereo not given) | 0.46 | 43 | pKa [7]: 5.42 |
| COc1cc(-c2noc3c2CCCC3Nc2ccc(F)cc2)ccc1-n1cnc(C)c1 (stereo in doubt; 14a) [listing 1 of 2 here] | – | 499 | Activity [8]: Active; Activity [9]: Active; Activity [10]: Active; Activity [11]: Active |
| COc1cc(-c2noc3c2CCCC3Nc2ccc(F)cc2)ccc1-n1cnc(C)c1 (stereo in doubt; 14b) [listing 1 of 2 here] | – | 86 | – |
| COc1cc(-c2noc3c2CCCC3NCc2cc(F)cc(F)c2)ccc1-n1cnc(C)c1 (stereo in doubt; 14d) [listing 1 of 2 here] | 0.64 | – | – |
| COc1cc(-c2noc3c2CCCC3NCc2ccc(F)cc2)ccc1-n1cnc(C)c1 (stereo not given) | 0.13 | 32 | Activity [8]: Active; pKa [7]: 7.08; Activity [9]: Active; Activity [10]: Active; Activity [11]: Active |
| COc1cc(-c2noc3c2CCCC3Nc2ccc(F)cc2)ccc1-n1cnc(C)c1 (stereo in doubt; 14b) [listing 2 of 2 here] | 0.23 | – | – |
| COc1cc(-c2noc3c2CCCC3(O)c2cc(F)cc(F)c2)ccc1-n1cnc(C)c1 (stereo not given) | 0.19 | 105 | – |
| COc1cc(-c2noc3c2CCCC3Oc2ccc(F)cc2)ccc1-n1cnc(C)c1 (stereo not given) | 0.29 | 68 | – |
| COc1cc(-c2noc3c2CCCC3NCc2cc(F)cc(F)c2)ccc1-n1cnc(C)c1 (stereo in doubt; 14d) [listing 2 of 2 here] | – | 28 | – |
| COc1cc(-c2noc3c2CCCC3Nc2ccc(F)cc2)ccc1-n1cnc(C)c1 (stereo in doubt; 14a) [listing 2 of 2 here] | 0.039 | – | efflux ratio (P-gp [2]): 1.6; Papp A→B (P-gp [3]): 37.6 ×10⁻⁶ cm/s; pKa [7]: 5.33; Activity (Rattus norvegicus): 58%; concentration at 3 h [4]: 14.3 µM; concentration at 3 h [5]: 10.4 µM; Papp B→A (P-gp [6]): 60 ×10⁻⁶ cm/s |
| COc1cc(-c2noc3c2CCCC3N(C)Cc2ccc(F)cc2)ccc1-n1cnc(C)c1 (stereo not given) | 0.25 | 79 | – |
| COc1cc(-c2noc3c2CCCC3c2cc(F)cc(F)c2)ccc1-n1cnc(C)c1 (stereo not given) | 0.11 | 178 | – |
| COc1cc(-c2noc3c2CCCC3(O)Cc2cc(F)cc(F)c2)ccc1-n1cnc(C)c1 (stereo not given) | 0.15 | 102 | – |
| COc1cc(-c2noc3c2CCCC3OCc2cc(F)cc(F)c2)ccc1-n1cnc(C)c1 (stereo not given) | 0.51 | 39 | – |
